Results reported in ChEMBL document CHEMBL1144159, “Impacts of baicalein analogs with modification of the 6th position of A ring on the activity toward NF-kappaB-, AP-1-, or CREB-mediated transcription” (Bioorg Med Chem Lett, 2008).

Tests used:
[1] = Effect on transcriptional activity of NF-kappaB transfected in human Hep G2 cells after 1 hr by luciferase reporter gene assay; type: cell-based; conditions: HepG2, 1 h
How it was run: (§1)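 HepG2 lines stably carrying luciferase reporters (NF-κB-luc, AP-1-luc, CRE-luc) were pretreated with a range of compound concentrations for 1 h, then incubated 4 h with or without stimulus: TNFα for NF-κB, TPA for AP-1, forskolin for CREB. Luciferase activity is expressed as % of the drug-free control, with or without stimulus. Amax is the maximal fold activity versus control; AC50 is the concentration giving 50% of maximal activity. Mean ± SD of ≥3 independent experiments.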

[2] = biological target: Cyclic AMP-responsive element-binding protein 1 (Homo sapiens) (UniProt P16220); test: Effect on transcriptional activity of CREB transfected in human Hep G2 cells after 1 hr by luciferase reporter gene assay relative to control; type: cell-based; conditions: HepG2; how it was run: as §1
Chain of Cyclic AMP-responsive element-binding protein 1 (Homo sapiens) (P16220 whole entry): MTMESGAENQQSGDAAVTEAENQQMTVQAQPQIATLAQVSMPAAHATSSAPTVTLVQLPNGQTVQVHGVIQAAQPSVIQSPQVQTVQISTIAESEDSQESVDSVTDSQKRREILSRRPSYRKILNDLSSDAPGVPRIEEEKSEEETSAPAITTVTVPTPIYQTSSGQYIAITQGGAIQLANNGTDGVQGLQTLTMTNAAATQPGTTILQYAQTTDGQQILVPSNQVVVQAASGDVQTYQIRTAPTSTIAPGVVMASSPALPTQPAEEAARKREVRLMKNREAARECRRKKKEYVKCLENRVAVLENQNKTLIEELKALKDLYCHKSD

[3] = biological target: Transcription factor Jun (Homo sapiens) (UniProt P05412); test: Effect on transcriptional activity of AP1 transfected in TPA-stimulated human Hep G2 cells after 4 hrs by luciferase reporter gene assay relative to control; type: cell-based; conditions: HepG2; how it was run: as §1
Chain of Transcription factor Jun (Homo sapiens) (P05412 whole entry): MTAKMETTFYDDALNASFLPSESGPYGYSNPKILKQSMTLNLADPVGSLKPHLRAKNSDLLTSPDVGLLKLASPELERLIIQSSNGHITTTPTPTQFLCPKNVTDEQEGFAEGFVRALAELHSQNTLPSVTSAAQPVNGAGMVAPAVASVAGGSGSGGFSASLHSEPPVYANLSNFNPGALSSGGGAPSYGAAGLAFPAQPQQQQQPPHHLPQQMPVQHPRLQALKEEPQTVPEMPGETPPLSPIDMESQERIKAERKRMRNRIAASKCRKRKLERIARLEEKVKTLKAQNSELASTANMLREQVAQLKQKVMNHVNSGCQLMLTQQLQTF

HepG2 [4] = test: Effect on transcriptional activity of NF-kappaB transfected in human Hep G2 cells after 1 hr by luciferase reporter gene assay relative to control; type: cell-based; how it was run: as §1
KB [5] = test: Cytotoxicity against multi-drug resistant human KB cells overexpressing mdr1 after 3 days; type: functional, cell-based; conditions: 72 h
How it was run: (§2)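 KB cells and their multidrug-resistant KB/MDR subline overexpressing mdr1, incubated with compound for 3 days (doubling time about 20–24 h). Growth inhibition is given as IC50, the concentration inhibiting 50% of cell growth. Values are the mean of three independent experiments.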

[6] = biological target: Transcription factor Jun (Homo sapiens) (UniProt P05412); test: Effect on transcriptional activity of AP1 transfected in human Hep G2 cells after 1 hr by luciferase reporter gene assay relative to control; type: cell-based; conditions: HepG2; how it was run: as §1
[7] = Effect on transcriptional activity of NF-kappaB transfected in TNF-alpha-stimulated human Hep G2 cells after 4 hrs by luciferase reporter gene assay; type: cell-based; conditions: HepG2, 4 h; how it was run: as §1
HepG2 [8] = test: Effect on transcriptional activity of NF-kappaB transfected in TNF-alpha-stimulated human Hep G2 cells after 4 hrs by luciferase reporter gene assay relative to control; type: cell-based; how it was run: as §1
[9] = biological target: Cyclic AMP-responsive element-binding protein 1 (Homo sapiens) (UniProt P16220); test: Effect on transcriptional activity of CREB transfected in forskolin-stimulated human Hep G2 cells after 4 hrs by luciferase reporter gene assay relative to control; type: cell-based; conditions: HepG2; how it was run: as §1
KB [10] = test: Cytotoxicity against human KB cells after 3 days; type: functional, cell-based; conditions: 72 h; how it was run: as §2

fold change (FC) [2]	fold change (FC) [3]	fold change (FC) [6]	fold change (FC) [9]	SMILES	AC50 [1]	fold change (FC) (HepG2 [4])	IC50 (KB [5])	AC50 [7]	fold change (FC) (HepG2 [8])	IC50 (KB [10])
2.04	1.18	1.44	5.21	CC(=O)Oc1c(O)cc2oc(-c3ccccc3)cc(=O)c2c1O	2.2 µM	6.62	61.6 µM	2.2 µM	3.47	–
1.81	1.21	1.35	14.5	CCOc1c(O)cc2oc(-c3ccccc3)cc(=O)c2c1O	0.7 µM	2.92	17.5 µM	–	1.27	–
1.28	1.27	1.41	2.61	COc1c(O)cc2oc(-c3ccccc3)cc(=O)c2c1O [OROXYLIN A]	4.8 µM	4.12	16.1 µM	5 µM	2.5	31.1 µM
1.31	0.85	1.36	7.69	O=c1cc(-c2ccccc2)oc2cc(O)c(OCc3ccccc3)c(O)c12	0.5 µM	2.08	3.2 µM	–	1.47	–
1.59	1.05	1.43	7.35	CCCOc1c(O)cc2oc(-c3ccccc3)cc(=O)c2c1O	–	1.81	> 100 µM	–	1.36	–
1.35	1.26	1.44	2.2	O=c1cc(-c2ccccc2)oc2cc(O)c(O)c(O)c12 [BAICALEIN]	8.3 µM	4.92	87.1 µM	8.6 µM	3.35	–
